The values below come from article PMC5517787 (International Journal for Parasitology: Drugs and Drug …, 2017).

The subject of assay [1] is mammary epithelial cell line (MCF10A). Kind of assay: cells. In kind it is cell-based. Conditions: for IC50 / inhibition at 100 µM: Homo sapiens, MCF-10A; for IC50: 48 h, read-out: MCF10A cells IC50; for inhibition at 100 µM: read-out: MCF10A cells % inhibition at 100 μM; for Selectivity index (SI) H. contortus L4 (72 h) / Selectivity index (SI) H. contortus L4 development (7 days) / Selectivity index (SI) H. contortus xL3 (72 h): highest value of IC50 range; for selectivity index (SI) for parasitic larvae of H. contortus, range: range over xL3, L4 motility and L4 development.

In assay [2] the test system is Haemonchus contortus exsheathed third-stage larvae (xL3s). Kind of assay: Whole-organism xL3 motility assay. It counts as cell-based. As to conditions: for IC50: Haemonchus contortus.
For assay [3], the system named is Haemonchus contortus fourth-stage larvae (L4s). In words: L4 motility assay. It counts as cell-based.
Assay [4] relates to adult female and male Brugia malayi. Conditions: ref Storey et al., 2014, cited from earlier work.
Assay [5] deals with microfilariae of Dirofilaria immitis. As to conditions: read-out: motility IC50, D. immitis microfilariae; cited from earlier work.
Assay [6] has as its system microfilariae of Brugia malayi. As to conditions: read-out: motility IC50, B. malayi microfilariae; ref Storey et al., 2014; cited from earlier work.
Assay [7] relates to T. muris L1s. Kind of assay: Whipworm L1 in vitro assay. It counts as cell-based, Trichuris muris. Put shortly: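 Forty T. muris L1s per well in 100 μl RPMI-1640 with amphotericin B (12.5 μg/ml), penicillin (500 U/ml) and streptomycin (500 μg/ml). Test compound at 100 μM in duplicate; levamisole (100 μM) as positive control. Held 24 h at 37 °C, 5% CO2. Total L1s counted, then larvae stimulated with 100 μl hot water and motile L1s counted.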

Assay [8] deals with adult A. ceylanicum. In words: Adult hookworm in vitro assay. As to conditions: for killing of adult A. ceylanicum: 50 μM, 72 h. In kind it is cell-based, Ancylostoma ceylanicum. In short, it runs like this:
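Adult worms taken from small intestines of hamsters orally infected with 150 A. ceylanicum L3s three weeks earlier. Three worms per well, 2 wells per compound, in HBSS with 10% foetal calf serum, amphotericin B (25 μg/ml), penicillin (100 U/ml) and streptomycin (100 μg/ml). Test compound at 50 μM; levamisole (50 μM) as positive control. Held 72 h at 37 °C, 5% CO2, then condition assessed microscopically.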

In assay [9] the test system is adult female and male Brugia malayi. Kind of assay: Adult motility assay. It counts as cell-based. As to conditions: for IC50: Brugia malayi.
The subject of assay [10] is microfilariae of Brugia malayi. Kind of assay: Microfilariae motility assay. In kind it is cell-based. Conditions: 72 h, read-out: motility IC50, B. malayi microfilariae. Put shortly: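 Individual gravid B. malayi females in RPMI-1640 with gentamycin (10 μg/ml) and amphotericin B (2.5 μg/ml). Two-fold test-compound dilutions from 100 to 0.97 μM in duplicate; RPMI* with 1% DMSO as negative control. Incubated at 37 °C, 5% CO2. At 72 h, about 100 released microfilariae moved to 96-well plates and filmed for 30 s on the Worminator. Run three times; IC50 from a four-parameter variable-slope fit.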

The test system of assay [11] is microfilariae of Dirofilaria immitis. Kind of assay: microbe, parasite or virus in culture. As to conditions: for IC50: Dirofilaria immitis, read-out: motility IC50, D. immitis microfilariae. In kind it is cell-based.
[12] abbreviates: 24 h, read-out: xL3 motility IC50.
The mark [13] stands for this setting: 48 h, read-out: xL3 motility IC50.
Setting [14] is: 72 h, read-out: xL3 motility IC50.
The mark [15] stands for this setting: 24 h, read-out: L4 motility IC50.
Setting [16] is: 48 h, read-out: L4 motility IC50.
The mark [17] stands for this setting: 72 h, read-out: L4 motility IC50.
The mark [18] stands for this setting: IC50 MCF10A / IC50 nematode, estimated IC50 range.

Values joined by “and” are separate entries in the source; they are usually repeats but may differ in a detail not shown here. Equal entries are not always repeated. Where two headings read alike, the source gives them in different places. Marks after values point to notes of the source that are not given here.

For `C[C@](C#N)(COc1cc(C#N)ccc1C(F)(F)F)NC(=O)c1ccc(SC(F)(F)F)cc1` [Monepantel, monepantel], the half-maximal inhibitory concentration (IC50) (commonly the concentration needed to halve the response being measured) worked out at 24900 ± 11800 nM in assay [1]; 480 ± 230 nM in assay [2] (setting [12]); 260 ± 150 nM in assay [2] (setting [13]); 160 ± 80 nM in assay [2] (setting [14]); 760 ± 290 nM in assay [3] (setting [15]); 340 ± 180 nM in [3] (setting [16]). Further, the half-maximal inhibitory concentration (IC50) in assay [3] (setting [17]) came to 370 ± 320 nM. Also, the inhibition (usually the percentage by which the read-out fell short of the control) at 100 µM in assay [1] is 0.1 ± 0.05%. Also, the “Selectivity index (SI) H. contortus L4 (72 h)” value in [1] (IC50 MCF10A / IC50 nematode) was 67.4. Moreover, in assay [1] (IC50 MCF10A / IC50 nematode), the “Selectivity index (SI) H. contortus L4 development (7 days)” value (“Selectivity index … (7 days)” for short) was found to be 332.4. In addition, the “selectivity index (SI) for parasitic larvae of H. contortus, range” value (shortened to “selectivity index (SI) … range”) in assay [1] is recorded as 67–332.

Take `CO/N=C1\C[C@]2(C[C@@H]3C[C@@H](C/C=C(\C)C[C@@H](C)/C=C/C=C4\CO[C@@H]5[C@H](O)C(C)=C[C@@H](C(=O)O3)[C@]45O)O2)O[C@H](/C(C)=C/C(C)C)[C@H]1C` [Moxidectin, moxidectin]: the IC50 in assay [1] was under 6000 nM; in assay [2] (setting [12]), 190 ± 30 nM; in assay [2] (setting [13]) it was 970 ± 840 nM; in assay [2] (setting [14]), 80 ± 40 nM; in assay [5], 9300 nM; in assay [6], about 6000 nM. Moreover, the concentration for half-maximal inhibition (IC50) amounted to 70 ± 40 nM in assay [3] (setting [15]), 50 ± 20 nM in assay [3] (setting [16]) and 20 ± 10 nM in assay [3] (setting [17]). In addition, the inhibition at 100 µM in [1] came to 0.05 ± 0.01%. Also, the “Selectivity index (SI) H. contortus L4 (72 h)” value in assay [1] (IC50 MCF10A / IC50 nematode) was 300. Further, the “Selectivity index … (7 days)” value in [1] (IC50 MCF10A / IC50 nematode) came to 1.7. In addition, the “Selectivity index (SI) H. contortus xL3 (72 h)” value in [1] (IC50 MCF10A / IC50 nematode) turned out to be 75. Besides, the “selectivity index (SI) … range” value in [1] lay within 2 to 300. Also, the “comparison value for motility of adult B. malayi” value in assay [4] (24 h) is 1.3 µM; in assay [4] (48 h), 2.9 µM.

In the case of ivermectin, in assay [5], the IC50 is 43000 nM.

For `c1ccc([C@H]2CN3CCSC3=N2)cc1` [levamisole, reference compound], in assay [7] (100 μM, 24 h), the “killing of T. muris L1s” value is reported as “killed”. Further, the “killing of adult A. ceylanicum” value in assay [8] is “killed”.

Take `O=C(Nc1ccc(Cl)cc1)N1CCCC1c1nc(-c2ccccc2)no1` (stereo not shown) [SN00797439, N-(4-chlorophenyl)-2-(3-phenyl-1,2,4-oxadiazol-5-yl)-1-pyrrolidinecarboxamide]: the “concentration at which movement of female and male adults ceased” value in assay [9] (24 h) worked out at 100 µM; in [9] (48 h), 50 µM. Moreover, the IC50 is 25000 to 50000 nM in assay [9] (24 h, read-out: motility IC50, B. malayi adult female); 25000 to 50000 nM in assay [9] (24 h, read-out: motility IC50, B. malayi adult male); about 3000 nM in assay [10]; 50000 to 100000 nM in [1]; about 50000 nM in [11] (24 h); about 50000 nM in assay [11] (48 h). The half-maximal inhibitory concentration (IC50) was 3000 to 50000 nM in assay [7] (Trichuris muris, read-out: IC50 on first-stage larvae of T. muris (abstract)); 3460 ± 820 nM in assay [2] (setting [12]); 10100 ± 2060 nM in [2] (setting [13]); 5930 ± 1380 nM in assay [2] (setting [14]); 3460 to 5930 nM in assay [2] (read-out: xL3 IC50 (abstract summary)); 6250 to 12500 nM in [3] (setting [15]). The IC50 in assay [3] (setting [16]) was in the range of 780 to 1500 nM; in assay [3] (setting [17]), 310 to 780 nM; in assay [3] (read-out: L4 motility IC50 (abstract summary)) it was 310 to 12500 nM. The “Selectivity index (SI) D. immitis mff (48 h)” value in [1] is reported as 2 ^b. Moreover, the inhibition at 100 µM in assay [1] stood at 6.2 ± 0.66%. Further, the “Selectivity index (SI) B. malayi adult females” value in [1] (setting [18]) is listed as 2 ^b. The “Selectivity index (SI) B. malayi adult males” value in assay [1] (setting [18]) is 2 ^b. In [1] (IC50 MCF10A / IC50 nematode), the “Selectivity index (SI) H. contortus L4 (72 h)” value is 128.2 ^b. Moreover, the “Selectivity index … (7 days)” value in [1] (IC50 MCF10A / IC50 nematode) stood at 9.1. Besides, the “Selectivity index (SI) H. contortus xL3 (72 h)” value in assay [1] (IC50 MCF10A / IC50 nematode) is recorded as 16.9. For the same molecule, the “selectivity index (SI) … range” value in [1] is 9–128. The “concentration giving complete inhibition of microfilariae motility” value in assay [11] amounted to 100 µM. Further, the “T. muris L1s dead” value in assay [7] (100 μM, 24 h) was > 90% and 90.1%. The xL3 phenotype entry in assay [2] (20 μM) is ““coiled” xL3 phenotype”. Also, the “reduction of xL3 motility” value in [2] (20 μM, 72 h, primary and confirmatory screens) is recorded as at least 70%. In addition, the “kill of adults of A. ceylanicum (abstract)” value in assay [8] is over 90%. Further, in assay [8], the “killing of adult A. ceylanicum” value is given as “killed”.
